From paper PMC10012268 (ACS Infectious Diseases, 2023)

Assays:
[1] = tested on: P. falciparum 3D7 parasites; test: P. falciparum 3D7 asexual-stage parasite LDH viability assay; type: cell-based, Plasmodium falciparum; conditions: 3D7 parasite EC50 compared to 17
[2] = Liver microsome stability, mouse; type: in vitro ADME; conditions: pooled mouse liver microsomes
Summary of the method: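 Test compound (1 μM, phosphate buffer) was incubated with pooled mouse liver microsomes (0.5 mg/mL) at 37 °C, with and without an NADPH regeneration system, sampling at 0, 5, 20, 30, 45 and 60 min. Run in duplicate.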

[3] = Hepatocyte stability, rat; type: in vitro ADME; conditions: pooled rat hepatocytes
Summary of the method: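 Test compound (1 μM) in Krebs–Henseleit buffer was incubated with pooled rat hepatocytes (1 × 10^6 cells/mL) at 37 °C, 5% CO2, with samples from 0 to 90 min. Reactions were quenched with ice-cold acetonitrile and centrifuged, and supernatants were analysed by LC–MS/MS. Half-life and CLint were derived from parent remaining. Run in duplicate.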

[4] = LogD at pH 7.4; type: physicochemical; conditions: 1-octanol/phosphate-buffered saline (1:1, v/v)
[5] = tested on: 41 resistant 3D7 P. falciparum populations (V259L cyt b Qo site mutation); test: LDH growth assay against 41 resistant populations; type: cell-based; conditions: Plasmodium falciparum, 3D7, read-out: EC50 against all three populations
Summary of the method: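 Three 3D7 clonal populations were selected by exposure to test compound starting at 2 × EC50, monitored by Giemsa smears and stepped up after recovery. Synchronised ring-stage parasites were then grown 72 h on predispensed compound in RPMI/AlbuMAX and frozen at −80 °C overnight. LDH activity was read with APAD/NBT absorbance at 650 nm.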

[6] = tested on: Pf Dd2 parental line; test: 3H-hypoxanthine 72 h assay, Dd2 parental line; type: cell-based; conditions: Plasmodium falciparum, DD2, read-out: Pf Dd2 EC50, Dd2 parental line, 3H-hypoxanthine 72 h; average of two experiments
[7] = tested on: Pf Dd2 strain with an I22L mutation in the Qi site cyt b; test: 3H-hypoxanthine 72 h assay, Dd2 cyt b; type: cell-based, Plasmodium falciparum
Summary of the method: (§1)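 Asexual blood-stage parasites in hypoxanthine-free RPMI 1640 with HEPES, NaHCO3, neomycin (100 μg/mL) and Albumax II (5 g/L). Infected blood (0.3% parasitemia, 2.5% hematocrit) was exposed to a 10-point serial dilution at 37 °C under 93% N2/4% CO2/3% O2. After 48 h, [3H]-hypoxanthine (0.5 μCi/well) was added for 24 h more. Scintillation cpm were normalised to untreated controls, and logit regression gave values as means of two experiments.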

[8] = tested on: Pf SB1-A6 strain with a CNV (∼2-fold) and a C276F mutation in DHODH; test: SB1-A6 asexual-stage assay; type: cell-based; conditions: Plasmodium falciparum, 72 h, read-out: SB1-A6 EC50
Summary of the method: (§2)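 Parasites were sorbitol-synchronised one cycle before setup. Ring stages at 0.5% parasitemia and 2% hematocrit were plated onto twofold compound dilutions and incubated at 37 °C for 72 h. Cells were fixed in 0.25% glutaraldehyde (RT, 30 min), stained with 2.5× SYBR Green (37 °C, 30 min) and counted by flow cytometry. EC50 is the average of three independent experiments.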

[9] = tested on: Pf Dd2 expressing ScDHODH; test: ScDHODH asexual-stage assay; type: cell-based; conditions: Plasmodium falciparum, DD2, 72 h, read-out: Dd2 ScDHODH EC50
Summary of the method: as §2

[10] = tested on: K1; test: 3H-hypoxanthine 72 h assay, K1; type: cell-based; conditions: Plasmodium falciparum, K1, read-out: Pf multidrug-resistant strain EC50 K1
[11] = tested on: NF54; test: 3H-hypoxanthine 72 h assay, NF54; type: cell-based; conditions: Plasmodium falciparum, NF54, read-out: Pf multidrug-resistant strain EC50 NF54
[12] = tested on: RF12; test: 3H-hypoxanthine 72 h assay, RF12; type: cell-based; conditions: Plasmodium falciparum, read-out: Pf multidrug-resistant strain EC50 RF12
[13] = tested on: 7G8; test: 3H-hypoxanthine 72 h assay, 7G8; type: cell-based; conditions: Plasmodium falciparum, 7G8, read-out: Pf multidrug-resistant strain EC50 7G8
[14] = tested on: mitochondrial electron transport chain of P. falciparum 3D7 asexual parasites; test: ETC biosensor / oxygen consumption rate; type: cell-based, Plasmodium falciparum
Summary of the method: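 Magnet-purified trophozoite-infected RBCs were saponin-released (0.05%, 37 °C, 3 min) and washed. Parasites were suspended in MAS buffer with 25 mM malate and 0.002% digitonin and seeded at 5 × 10^6 per Cell-Tak-coated well (800g, 10 min). Seahorse XFe96 OCR was read at baseline, after test compound (5 μM final), after TMPD (0.2 mM) with ascorbate (2 mM), then after NaN3 (10 mM). Each cycle was 20 s mix, 1 min wait, 2.5 min measure.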

[15] = tested on: drug-resistant P. falciparum strains; test: Profiling against a selection of multidrug-resistant parasites; type: cell-based, Plasmodium falciparum
Summary of the method: as §1

[16] = Liver microsome stability, human; type: in vitro ADME
[17] = Kinetic aqueous solubility; type: physicochemical; conditions: kinetic in PBS
Summary of the method: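 Miniaturised shake flask: test compound (200 μM) in PBS pH 7.4 was shaken at 600 rpm, 25 °C for 2 h, filtered, and the filtrate half-diluted in acetonitrile. Run in duplicate.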

[18] = tested on: P. falciparum NF54 female gametes; test: Dual gamete formation assay; type: cell-based; conditions: Plasmodium falciparum, NF54, read-out: female gamete EC50
Summary of the method: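 Stage V NF54 gametocyte cultures with >0.2% exflagellation were diluted to 12.5 million cells/mL in gametocyte medium containing 10% human serum and no Albumax. They were dispensed warm (625,000 cells/well) onto the test compound. After ookinete medium was added, plates went to 4 °C for 4 min and then 28 °C for 5 min, followed by 24 h at 28 °C in the dark. Female gametes (Pfs25) were scored from one fluorescence image per well.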

[19] = tested on: P. berghei EEFs; test: Exoerythrocytic stage assay; type: cell-based; conditions: Plasmodium berghei, 48 h, read-out: Pb liver stage EEFs EC50 (SD)
[20] = tested on: HepG2; test: HepG2 host cell viability in the liver stage panel; type: cell-based; conditions: Homo sapiens, HepG2, 48 h, read-out: HepG2 EC50 (liver stage)

Compound | hepatocyte CLint at 1 μM [3] [µL/min/1e6 cells] | logD at 2 h [4] | EC50 [6] [nM] | EC50 [10] [nM] | EC50 [11] [nM] | EC50 [12] [nM] | EC50 [13] [nM] | potency against each drug-resistant strain compared to the Dd2 and NF54 wild-type parasites [15] | further results
CCn1cc(-c2nc(C)no2)c(=O)c2cc(F)c(N3CCC(Cc4ccccc4)CC3)cc21 [Compound 41, 7-(4-Benzyl-1-piperidyl)-1-ethyl-6-fluoro-3-(3-methyl-1,2,4-oxadiazol-5-yl)quinolin-4-one] | 24.7 | 4.2 | 4 | 5 | 5 | 2 | 3 | equipotent | fold more potent than 17 [1]: 2 fold; microsomal CLint at 1 μM [2]: 44.1 µL/min/mg; EC50 [5]: ~800 nM; difference in sensitivity between the ELQ-300 resistant Dd2 strain and the Dd2 parental strain [7]: no difference in sensitivity; EC50 [8]: 480 nM; EC50 [9]: 860 nM; OCR upon addition of TMPD ([14]; after compound (5 μM), TMPD (cytochrome c electron donor) added): rescued; effect on malate-dependent oxygen consumption rate (OCR) ([14]; compounds at 5 μM, malate as the energy source): significantly reduce the OCR
CCOC(=O)c1cn(CC)c2cc(N3CCC(C)CC3)c(F)cc2c1=O [Compound 21, Ethyl 1-Ethyl-6-fluoro-7-(4-methyl-1-piperidyl)-4-oxo-quinoline-3-carboxylate] | > 92.4 | 3.2 | 55 | 48 | 65 | 20 | 38 | equipotent | liver microsomes human CLint [16]: 205.2 µL/min/mg; aqueous solubility pH 7.4 [17]: 22.9 μM; EC50 [18]: > 25000 nM; EC50 [19]: 24 nM; EC50 [20]: > 50000 nM
